Assay results published in ChEMBL document CHEMBL4028805, “Phenylthiazole Antibacterial Agents Targeting Cell Wall Synthesis Exhibit Potent Activity in Vitro and in Vivo against Vancomycin-Resistant Enterococci” (J Med Chem, 2017).
In brackets after ≈: the same amount, converted by molar mass. Activity calls are given as the source filed them.

Tests used:
[1] = tested on: Escherichia coli; experiment: Antibacterial activity against tolC deficient Escherichia coli assessed as formation of misshapen cells at 125 ug/ml after 30 mins in presence of sucrose by FM4-64/DAPI/SYTOX Green staining-based deconvolution microscopic analysis; assay type: functional
[2] = tested on: Escherichia coli; experiment: Antibacterial activity against tolC deficient Escherichia coli assessed as formation of spheroplasts at 125 ug/ml after 30 mins in presence of sucrose by FM4-64/DAPI/SYTOX Green staining-based deconvolution microscopic analysis; assay type: functional
[3] = tested on: Escherichia coli; experiment: Antibacterial activity against tolC deficient Escherichia coli assessed as cell lysis at 125 ug/ml after 2 hrs in presence of sucrose by FM4-64/DAPI/SYTOX Green staining-based deconvolution microscopic analysis; assay type: functional
[4] = tested on: Bacillus subtilis; experiment: Antibacterial activity against Bacillus subtilis assessed as cell shape defects at 1 times MIC after 2 hrs in presence of methylsulfonyl methane by phase contrast microscopic analysis; assay type: functional
Summary of the method: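 B. subtilis grown in LB at 37 °C to OD600 ~0.2 and treated, with or without MSM for osmotic stabilization, for 30 min or 2 h. Stained with FM 4-64 (1 μg/mL), DAPI (1 μg/mL) and SYTOX Green (1 μg/mL) to score permeability. Examined by deconvolution and phase-contrast microscopy.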

[5] = tested on: Acinetobacter baumannii; experiment: Antibacterial activity against Acinetobacter baumanii ATCC 19606 after 18 to 22 hrs in absence of colistin by broth microdilution method; assay type: functional; settings: ATCC 19606 = CIP 70.34 = JCM 6841
Summary of the method: (§1)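 Broth microdilution per CLSI guidelines. Gram-negatives grown in TSB. Each strain tested alone and again with colistin at ¼ × MIC to permeabilize the outer membrane. Plates incubated at 37 °C for 18–22 h. MIC read as the lowest concentration showing no visible growth.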

[6] = tested on: Escherichia coli; experiment: Antibacterial activity against Escherichia coli O157:H7 ATCC 35150 after 18 to 22 hrs in absence of colistin by broth microdilution method; assay type: functional
[7] = tested on: Enterobacter cloacae; experiment: Antibacterial activity against Enterobacter cloacae BAA-1154 after 18 to 22 hrs in absence of colistin by broth microdilution method; assay type: functional
[8] = tested on: Klebsiella pneumoniae; experiment: Antibacterial activity against Klebsiella pneumoniae BAA-1706 after 18 to 22 hrs in absence of colistin by broth microdilution method; assay type: functional
[9] = tested on: Pseudomonas aeruginosa; experiment: Antibacterial activity against Pseudomonas aeruginosa ATCC 15442 after 18 to 22 hrs in absence of colistin by broth microdilution method; assay type: functional
[10] = tested on: Escherichia coli; experiment: Antibacterial activity against Escherichia coli 1411 harboring delta-acrAB after 18 to 22 hrs in absence of colistin by broth microdilution method; assay type: functional
[11] = tested on: Enterococcus faecium; experiment: Antibacterial activity against vancomycin-resistant Enterococcus faecium ATCC 700221 after 18 to 22 hrs in absence of colistin by broth microdilution method; assay type: functional
[12] = tested on: Acinetobacter baumannii; experiment: Antibacterial activity against Acinetobacter baumanii ATCC 19606 after 18 to 22 hrs in presence of 1/4 times MIC colistin by broth microdilution method; assay type: functional; settings: ATCC 19606 = CIP 70.34 = JCM 6841; summary of the method: as §1
[13] = tested on: Escherichia coli; experiment: Antibacterial activity against Escherichia coli O157:H7 ATCC 35150 after 18 to 22 hrs in presence of 1/4 times MIC colistin by broth microdilution method; assay type: functional
[14] = tested on: Enterobacter cloacae; experiment: Antibacterial activity against Enterobacter cloacae BAA-1154 after 18 to 22 hrs in presence of 1/4 times MIC colistin by broth microdilution method; assay type: functional; summary of the method: as §1
[15] = tested on: Klebsiella pneumoniae; experiment: Antibacterial activity against Klebsiella pneumoniae BAA-1706 after 18 to 22 hrs in presence of 1/4 times MIC colistin by broth microdilution method; assay type: functional; summary of the method: as §1
[16] = tested on: Pseudomonas aeruginosa; experiment: Antibacterial activity against Pseudomonas aeruginosa ATCC 15442 after 18 to 22 hrs in presence of 1/4 times MIC colistin by broth microdilution method; assay type: functional; summary of the method: as §1
[17] = tested on: Staphylococcus aureus; experiment: Antibacterial against Methicillin-Resistant Staphylococcus aureus after 18 to 20 hrs by broth microdilution method; assay type: functional
[18] = tested on: Enterococcus faecium; experiment: Antibacterial activity against Enterococcus faecium clinical isolates after 18 to 22 hrs by broth microdilution method; assay type: functional
Summary of the method: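 Enterococcus faecium grown in BHI. MIC by CLSI broth microdilution, 37 °C for 18–22 h. Lowest concentration with no visible growth taken as MIC, reported as MIC50 across the isolates.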

[19] = tested on: Enterococcus faecalis; experiment: Antibacterial activity against Enterococcus faecalis clinical isolates after 18 to 22 hrs by broth microdilution method; assay type: functional
Summary of the method: (§2)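 CLSI broth microdilution against panels of enterococcal isolates. E. faecalis grown in TSB, E. faecium in BHI, 37 °C for 18–22 h. MIC is the lowest concentration without visible growth. MIC50 is the value inhibiting 50% of isolates in each group.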

[20] = tested on: Enterococcus faecalis; experiment: Antibacterial activity against vancomycin-resistant Enterococcus faecalis clinical isolates after 18 to 22 hrs by broth microdilution method; assay type: functional; summary of the method: as §2
[21] = tested on: Enterococcus faecium; experiment: Bactericidal activity against Vancomycin-resistant Enterococcus faecium clinical isolates after 18 to 22 hrs by broth microdilution method; assay type: functional
Summary of the method: (§3)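 MBC follows the broth microdilution MIC. 5 μL aliquots spotted onto TSA (E. faecalis) or BHI agar (E. faecium), incubated 37 °C for 18–22 h. MBC is the concentration giving >99% reduction in bacterial count. MBC50 is the value for 50% of isolates.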

[22] = tested on: Enterococcus faecium; experiment: Bactericidal activity against Enterococcus faecium after 18 to 22 hrs by broth microdilution method; assay type: functional
Summary of the method: (§4)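 MBC determined after the broth microdilution MIC. 5 μL aliquots plated onto TSA (E. faecalis) or BHI agar (E. faecium) and incubated at 37 °C for 18–22 h. MBC is the concentration giving >99% reduction in cell count, reported as MBC50.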

[23] = tested on: Enterococcus faecalis; experiment: Bactericidal activity against Enterococcus faecalis clinical isolates after 18 to 22 hrs by broth microdilution method; assay type: functional; summary of the method: as §4
[24] = tested on: Enterococcus faecalis; experiment: Bactericidal activity against vancomycin-resistant Enterococcus faecalis clinical isolates after 18 to 22 hrs by broth microdilution method; assay type: functional; summary of the method: as §3
[25] = tested on: Enterococcus faecalis; experiment: Bactericidal activity against vancomycin-resistant Enterococcus faecalis HM-201 at 4 times MIC after 2 hrs by time-kill assay; assay type: functional
Summary of the method: (§5)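 Late-log cells diluted to ~5 × 10^6 CFU/mL and exposed in triplicate to 4 × MIC, in TSB (E. faecalis HM-201) or BHI (E. faecium ATCC 700221) at 37 °C. Sampled at 0, 2, 4, 6, 8, 10, 12 and 24 h, diluted serially in PBS and plated on TSA or BHI agar. CFU/mL counted after 18–22 h. DMSO served as negative control.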

[26] = tested on: Enterococcus faecium; experiment: Bactericidal activity against vancomycin-resistant Enterococcus faecium ATCC 700221 at 4 times MIC after 4 hrs by time-kill assay; assay type: functional; summary of the method: as §5
[27] = tested on: HRT-18 cell line; experiment: Cytotoxicity against human HRT18 cells assessed as reduction in cell viability up to 40 ug/ml after 2 hrs by MTS assay; assay type: cell-based; settings: hrt-18, 2 h
Summary of the method: (§6)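 HRT-18 cells maintained in RPMI-1640 with 10% fetal horse serum at 37 °C, 5% CO2. Exposed to 5, 10, 20 or 40 μg/mL for 2 or 24 h, then MTS added and absorbance read at 490 nm. Viability expressed relative to untreated cells, n ≥ 3, one-way ANOVA with Dunnett's test.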

[28] = tested on: HRT-18 cell line; experiment: Cytotoxicity against human HRT18 cells assessed as reduction in cell viability at 20 ug/ml after 24 hrs by MTS assay; assay type: cell-based; settings: hrt-18, 24 h; summary of the method: as §6
[29] = tested on: HRT-18 cell line; experiment: Cytotoxicity against human HRT18 cells assessed as reduction in cell viability at 40 ug/ml after 24 hrs by MTS assay; assay type: cell-based; settings: hrt-18, 24 h; summary of the method: as §6
[30] = tested on: Enterococcus faecalis; experiment: Antibacterial activity against Enterococcus faecalis ATCC 31975 at 4 to 8 times MIC after 48 hrs by broth microdillution method; assay type: functional
Summary of the method: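 Single-step resistance selection. Cultures of 5 × 10^8 to 5 × 10^10 CFU/mL spread on TSA containing compound at 2×, 4× or 8× MIC and incubated aerobically at 37 °C for 48 h. Colony MICs rechecked by broth microdilution. Frequency calculated as resistant colonies per inoculum.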

[31] = tested on: Enterococcus faecalis; experiment: Antibacterial activity against vancomycin-resistant Enterococcus faecalis ATCC 51299 assessed as ratio of MIC after and before 6 serial passages measured after 18 hrs by broth microdillution method; assay type: functional
Summary of the method: (§7)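 Multi-step selection over 14 passages in two weeks. McFarland 0.5 inoculum diluted 1:300 in TSB (E. faecalis) or BHI (E. faecium) to 1 × 10^5 CFU/mL. Each passage reinoculated at ~5 × 10^5 CFU/mL from the sub-inhibitory well of the previous plate. Compounds serially diluted in triplicate, incubated ≥18 h at 37 °C, MIC read visually. Resistance defined as >4-fold MIC rise.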

[32] = tested on: Enterococcus faecium; experiment: Antibacterial activity against vancomycin-resistant Enterococcus faecium ATCC HM-968 after 14 serial passages measured after 18 hrs by broth microdillution method; assay type: functional; summary of the method: as §7
[33] = tested on: Enterococcus faecalis; experiment: Synergistic antimicrobial activity against Enterococcus faecalis ATCC 49532 after 20 hrs in presence of ciprofloxacin by checkerboard assay; assay type: functional
Summary of the method: (§8)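 Checkerboard in TSB with a starting inoculum of 1×10^5 CFU/mL. Compound and antibiotic diluted from 2× or 4× MIC along perpendicular axes. Incubated 20 h at 37 °C. ΣFIC calculated: ≤0.5 synergy, >0.5 to <2 additive, 2–4 indifference, >4 antagonism.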

[34] = tested on: Enterococcus faecalis; experiment: Synergistic antimicrobial activity against Enterococcus faecalis ATCC 49533 after 20 hrs in presence of ciprofloxacin by checkerboard assay; assay type: functional; summary of the method: as §8
[35] = Toxicity in Caenorhabditis elegans AU37 assessed as worm survival at 20 ug/ml after 24 hrs by microscopic analysis; settings: AU37, caenorhabditis elegans
Summary of the method: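 Adult C. elegans AU37, 15–20 per well, exposed in triplicate to 10 or 20 μg/mL, with sterile water as negative control. Viability checked by microscopy. Result reported as percent viable worms after 24 h exposure.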

[36] = tested on: Enterococcus faecalis; experiment: Antibacterial activity against vancomycin-resistant Enterococcus faecalis HM-201 infected in Caenorhabditis elegans AU37 assessed as reduction in bacterial burden at 20 ug/ml after 18 hrs by CFU-based […] analysis relative to control; assay type: functional; set-up: scale not given: the % may be the effect or the level left
Summary of the method: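 C. elegans AU37 adults infected on an E. faecalis HM-201 lawn for 2 h, washed in M9, 20–25 worms per well. Treated in triplicate with 20 μg/mL, with water as negative control. Worms washed, lysed with silicon carbide by vortexing, diluted serially and plated on TSA with 50 μg/mL gentamicin. CFU counted after 18 h at 37 °C and expressed as % reduction versus untreated worms.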

## N[C@@H]1CONC1=O
[1]
  Activity: Active
[2]
  Activity: Active
[3]
  Activity: Active
[4]
  Activity: Active

## CCCCC#Cc1ccc(-c2nc(C)c(/C(C)=N/NC(=N)N)s2)cc1
[5]
  MIC: 8 µg/mL (≈ 22.6 µM)
[6]
  MIC: > 128 µg/mL
[7]
  MIC: > 128 µg/mL
[8]
  MIC: > 128 µg/mL
[9]
  MIC: > 128 µg/mL
[10]
  MIC: 8 µg/mL (≈ 22.6 µM)
[11]
  MIC: 0.5 µg/mL (≈ 1.41 µM)
[12]
  MIC: 1 µg/mL
[13]
  MIC: 1 µg/mL
[14]
  MIC: 1 µg/mL
[15]
  MIC: 1 µg/mL
[16]
  MIC: 1 µg/mL
[17]
  MIC: 1.3 to 5.6 µg/mL (≈ 3.68 to 15.8 µM)
[18]
  MIC50: 4 µg/mL (≈ 11.3 µM)
[19]
  MIC50: 8 µg/mL (≈ 22.6 µM)
[20]
  MIC50: 4 µg/mL (≈ 11.3 µM)
[21]
  MBC50: 4 µg/mL (≈ 11.3 µM)
[22]
  MBC50: 4 µg/mL (≈ 11.3 µM)
[23]
  MBC50: 8 µg/mL (≈ 22.6 µM)
[24]
  MBC50: 4 µg/mL (≈ 11.3 µM)
[25]
  Activity: Active
[26]
  Activity: Active
[27]
  Activity: Non-Toxic
[28]
  Activity: Non-Toxic
[29]
  Activity: Toxic
[30]
  Activity: Active
[31]
  Ratio: 1
[32]
  Activity: Active
[33]
  fractional inhibitory concentration index (FICI): 0.63 - 1
[34]
  fractional inhibitory concentration index (FICI): 0.63 - 1
[35]
  survival at 24 h, 20 ug/ml: 90%
[36]
  Activity: 94%

## CC[C@H]1OC(=O)[C@H](C)[C@@H](O[C@H]2C[C@@](C)(OC)[C@@H](O)[C@H](C)O2)[C@H](C)[C@@H](O[C@@H]2O[C@H](C)C[C@H](N(C)C)[C@H]2O)[C@](C)(O)C[C@@H](C)C(=O)[C@H](C)[C@@H](O)[C@]1(C)O [ERYTHROMYCIN]
[5]
  MIC: 8 µg/mL (≈ 10.9 µM)
[6]
  MIC: 64 µg/mL (≈ 87.2 µM)
[7]
  MIC: 128 µg/mL (≈ 174 µM)
[8]
  MIC: 128 µg/mL (≈ 174 µM)
[9]
  MIC: 128 µg/mL (≈ 174 µM)
[12]
  MIC: 0.5 µg/mL
[13]
  MIC: 1 µg/mL
[14]
  MIC: 1 µg/mL
[15]
  MIC: 0.5 µg/mL
[16]
  MIC: 1 µg/mL
